PRMT1 FP inh: PRMT1 (human) inhibition, primary screen | recombinant PRMT1, activity-based probe fluorescence polarization | AID 652257 | Q99873 | inhibition, % at 2.79 µM | 370,000 tested, 1.3% active;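 active = inhibition above about 21% made by adding two undisclosed values, limit read from the data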
TCR CD3 inh: blocks the human TCR-CD3 interaction | AID 651800 | inhibition, % at 9.4 µM | 360,000 tested, 0.37% active | TAMRA-labeled TCR probe fluorescence, biochemical; in the data active = inhibition above about 19%;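 also: recombinant mutant TCR 2C K166C tagged with TAMRA read by polarization; 0% = receptor in buffer alone and 100% = receptor with positive control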
SIAE inh: inhibitors of human sialic acid acetylesterase SIAE; inhibition, % at 9.66 µM; Q9HAT2; 370,000 tested, 0.69% active; SIAE FP-Rh probe binding, fluorescence polarization;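 active = inhibition above a cutoff: mean of compounds within the control limits plus 3 SD of those, cut at about 17% in these data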;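 also: 0% = plate median of compound wells and 100% = probe without SIAE protein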
Target sequence (Q9HAT2 whole entry, looked up): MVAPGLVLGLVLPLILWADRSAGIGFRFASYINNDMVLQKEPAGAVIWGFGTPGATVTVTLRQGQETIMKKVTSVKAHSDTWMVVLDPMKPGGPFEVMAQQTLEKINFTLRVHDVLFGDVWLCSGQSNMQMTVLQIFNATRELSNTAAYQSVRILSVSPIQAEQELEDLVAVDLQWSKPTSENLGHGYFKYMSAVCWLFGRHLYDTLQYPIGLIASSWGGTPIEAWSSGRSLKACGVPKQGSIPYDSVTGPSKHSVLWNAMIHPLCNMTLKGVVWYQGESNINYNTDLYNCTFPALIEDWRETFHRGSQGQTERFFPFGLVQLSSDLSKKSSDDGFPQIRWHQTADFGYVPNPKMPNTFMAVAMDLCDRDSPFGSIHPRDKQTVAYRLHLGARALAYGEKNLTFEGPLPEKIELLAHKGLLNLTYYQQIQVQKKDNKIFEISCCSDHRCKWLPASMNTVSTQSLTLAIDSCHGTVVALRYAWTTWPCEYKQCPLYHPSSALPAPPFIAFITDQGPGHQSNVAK
ABHD4 inh: ABHD4 (mouse) inhibition, primary FP screen; 370,000 tested, 0.54% active; purified mABHD4, FP-Rh probe fluorescence polarization; inhibition, % at 8.92 µM; Q8VD66;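 active = inhibition exceeding the mean over every tested compound plus 3 SD, cut at about 30% in these data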;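 also: 0% = plate median of compound wells and 100% = S159A mutant with DMSO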
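Test system: mABHD4 protein | Buffer or medium: HEPES pH 7.0 buffer, 150 mM NaCl, 0.01% Pluronic F-127 | Probe or stimulus: FP-Rh fluorescent activity-based probe, added after compound pre-incubation | Timing: Pre-incubation 45 min, probe exposure 60 min, at 25 °C | Technique: Fluorescence polarization, excitation 525 nm, emission 598 nm, BODIPY TMR filters | Repeats: Single well per compound (singlicate)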
HTRA1 inhibitor: blocks human HTRA1 serine peptidase | 340,000 tested, 0.5% active | inhibition, % at 5.96 µM | AID 504803 | Q92743 | recombinant HTRA1, FP-rhodamine activity-based probe, fluorescence polarization; in the data active = inhibition above about 36%;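 also: 0% = enzyme with DMSO and 100% = wells lacking enzyme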
mABHD4 conf: ABHD4 (mouse) inhibition, FP confirmation; shares compounds with ABHD4 inh; purified mABHD4, FP-Rh probe fluorescence polarization; inhibition, % at 8.92 µM; 1,800 tested, 55% active;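 active = mean inhibition across replicates above the hit cutoff set in the primary screen, cut at about 30% in these data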;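 also: 0% = wild-type ABHD4 with DMSO and 100% = catalytically dead S159A mutant with DMSO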
Numbers without * were called inactive; ! = a repeat was not active. Hits are enriched below; roughly 2.6% of the tested compounds scored in any of these assays.

`CC(C)=C1C(=O)NN(c2ccc(F)c(Cl)c2)C1=O` gave PRMT1 FP inh 20, TCR CD3 inh 4, SIAE inh 4, ABHD4 inh 32*, HTRA1 inhibitor 8 and mABHD4 conf 8.
For COc1ccc(NS(=O)(=O)c2cccc(C(=O)NCc3ccccn3)c2)cc1 the results were PRMT1 FP inh 1, TCR CD3 inh -2, SIAE inh 6, ABHD4 inh -4 and HTRA1 inhibitor 2.
O=C(NNC(=O)c1ccccn1)c1cccc([N+](=O)[O-])c1 was read as PRMT1 FP inh -4, TCR CD3 inh 2, SIAE inh 0, ABHD4 inh 32*, HTRA1 inhibitor -3 and mABHD4 conf 8.
Screening COC(=O)c1ccc(N2CCN(c3ccccc3)CC2)nc1 returned PRMT1 FP inh -5, TCR CD3 inh 0, SIAE inh -3, ABHD4 inh 4 and HTRA1 inhibitor -1.
For CCCCCCSc1cc(-c2nc3cc(C)ccn3c2NCCCC)ccc1OC the results were PRMT1 FP inh 0, TCR CD3 inh 2, SIAE inh 12, ABHD4 inh 37*!, HTRA1 inhibitor -4 and mABHD4 conf 57*.
CCN(CC)c1ccc2cc(C(N)=O)c(=O)oc2c1 was read as PRMT1 FP inh -4, TCR CD3 inh 11, SIAE inh 10, ABHD4 inh 41*, HTRA1 inhibitor 10 and mABHD4 conf 4.
`CC(=O)OCCNc1cc(SCc2ccco2)c2nonc2c1[N+](=O)[O-]` gave HTRA1 inhibitor 13.
Screening O=C(COC(=O)c1cccnc1)c1ccc(Cl)c(Cl)c1 returned PRMT1 FP inh 7, TCR CD3 inh -7, SIAE inh -3, ABHD4 inh -3 and HTRA1 inhibitor -2.
For CC(C)c1nc2c(s1)CCc1onc(-c3cccc([N+](=O)[O-])c3)c1-2 the results were PRMT1 FP inh 2, TCR CD3 inh -5, SIAE inh 5, ABHD4 inh 2 and HTRA1 inhibitor 4.
Screening CCOc1ccc(N(CC(=O)Nc2c(C)n(C)n(-c3ccccc3)c2=O)S(=O)(=O)c2ccc(C)c(C)c2)cc1 returned PRMT1 FP inh 1, SIAE inh -1 and ABHD4 inh -5.
For CCc1cc(-c2ccc3c(c2)COc2c4ccccc4nn2-3)on1 the results were PRMT1 FP inh 11, TCR CD3 inh -2, SIAE inh -3, ABHD4 inh 32*, HTRA1 inhibitor -22 and mABHD4 conf -7.
`CON(C)C(=O)/C=C/c1ccc([B-](F)(F)F)cc1` gave PRMT1 FP inh 0, TCR CD3 inh 4, SIAE inh 0, ABHD4 inh 42*, HTRA1 inhibitor 2 and mABHD4 conf 47*.
For Cc1nnc(NS(=O)(=O)c2ccc(N=Nc3ccc(N)nc3N)cc2)s1 the results were PRMT1 FP inh 11, TCR CD3 inh 2, SIAE inh -2, ABHD4 inh 58*, HTRA1 inhibitor 8 and mABHD4 conf 34*.
C/C(O)=C\c1nc2ccccc2oc1=O was read as PRMT1 FP inh 7, TCR CD3 inh 9, SIAE inh -1, ABHD4 inh 37*, HTRA1 inhibitor 10 and mABHD4 conf -4.
Screening C=CCc1cccc2cc(C(=O)O)c(=O)oc12 returned PRMT1 FP inh 0, TCR CD3 inh 4, SIAE inh 13, ABHD4 inh 11 and HTRA1 inhibitor 3.
Screening Nc1ccc2cc3ccc(N)cc3nc2c1 returned PRMT1 FP inh 148*, SIAE inh 11, ABHD4 inh 32* and mABHD4 conf 28.
For Cc1ccc(NC2CCCN(C(=O)c3cn(C)c4ccccc34)C2)cc1C (stereo unspecified) the results were PRMT1 FP inh 3, TCR CD3 inh -6, SIAE inh 14, ABHD4 inh 1 and HTRA1 inhibitor 0.
For Cc1cc(NCc2ccccn2)n2ncc(-c3ccc(Cl)cc3)c2n1 the results were PRMT1 FP inh -2, TCR CD3 inh -1, SIAE inh 7, ABHD4 inh 48* and mABHD4 conf 64*.
CC(NCC(O)COCCC12CC3CC(CC(C3)C1)C2)c1ccccc1 (stereo unspecified) was read as PRMT1 FP inh -1, TCR CD3 inh 3, SIAE inh -3, ABHD4 inh 31*, HTRA1 inhibitor -6 and mABHD4 conf 28.
`COc1ccc(/C=N/NC(=O)c2nn(-c3ccccc3)c(=O)c3c(N)scc23)cc1` gave PRMT1 FP inh 22*, TCR CD3 inh 7, SIAE inh 11, ABHD4 inh 46*, HTRA1 inhibitor 21 and mABHD4 conf 27.
COc1ccc(NC(=O)N(C)C[C@H]2Oc3ccc(NC(=O)Cc4ccccc4)cc3CC(=O)N([C@H](C)CO)C[C@H]2C)cc1 was read as PRMT1 FP inh 0, TCR CD3 inh 3, SIAE inh 8, ABHD4 inh -3 and HTRA1 inhibitor -1.
For OC(c1ccccc1)c1ncc(-c2ccccc2Cl)[nH]1 (stereo unspecified) the results were PRMT1 FP inh 0, TCR CD3 inh -2, SIAE inh -3 and ABHD4 inh 1.
For CCN1C[C@@H]2[C@@H]3C(=O)N(C)C(=O)[C@@H]3[C@](C)(C1=O)N2C(=O)c1ccc(C)cc1 the results were PRMT1 FP inh -2, TCR CD3 inh 5, SIAE inh 10, ABHD4 inh 1 and HTRA1 inhibitor -7.
CCCCc1c(-c2ccccc2OC)ncn1Cc1cccc(F)c1 was read as PRMT1 FP inh 4, TCR CD3 inh 7, SIAE inh 5 and ABHD4 inh 5.
Screening CCN(CC)c1ccc(C(=C2C=CC(=[N+](CC)CC)C=C2)c2ccccc2)cc1 returned PRMT1 FP inh 0, TCR CD3 inh 5, SIAE inh 13, ABHD4 inh 71*, HTRA1 inhibitor 20 and mABHD4 conf 103*.
N#Cc1c(NC(=O)c2cccc(S(=O)(=O)Nc3ccc(C(=O)O)cc3)c2)sc2c1CCCC2 was read as PRMT1 FP inh 1, TCR CD3 inh 1, SIAE inh -8, ABHD4 inh 36*, HTRA1 inhibitor -2 and mABHD4 conf 30*.
CC(=O)Nc1ccc(S(=O)(=O)NC2(C(F)(F)F)NC(=O)N(Cc3ccccc3)C2=O)cc1 (stereo unspecified) was read as PRMT1 FP inh 0, TCR CD3 inh -1, SIAE inh 8, ABHD4 inh 2 and HTRA1 inhibitor 2.
Screening Cn1cc(/C=N/Nc2ccccc2)c2ccccc21 returned PRMT1 FP inh 4, TCR CD3 inh 1, SIAE inh 12, ABHD4 inh 8 and HTRA1 inhibitor 2.
